In ChEMBL document CHEMBL3352465, “The SAR development of substituted purine derivatives as selective CB2 agonists for the treatment of chronic pain” (Bioorg Med Chem Lett, 2014):

Experiments:
[1] = Drug metabolism in human liver microsomes at 2 uM after 0.5 hr by LC/MS/MS analysis; type: ADME; conditions: read-out: Drug metabolism
[2] = Drug metabolism in rat liver microsomes at 2 uM after 0.5 hr by LC/MS/MS analysis; type: ADME; conditions: read-out: Drug metabolism
[3] = Drug metabolism in dog liver microsomes at 2 uM after 0.5 hr by LC/MS/MS analysis; type: ADME, Canis lupus familiaris; conditions: read-out: Drug metabolism
[4] = target: T1, Cannabinoid receptor 2 (Homo sapiens, UniProt P34972); experiment: Agonist activity at human CB2 receptor expressed in CHO cells by [35S]-GTPgammaS binding assay relative to control; type: functional, cell-based
[5] = organism: Rattus norvegicus; experiment: Inhibition of GABA gated chloride channel in rat cortex at 10 uM by radioligand binding assay
In short: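 Radioligand binding to GABA-gated chloride channels from rat, run by an outside contract lab.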

[6] = target: T1, Cannabinoid receptor 2; experiment: Agonist activity at human CB2 receptor expressed in CHO cells by [35S]-GTPgammaS binding assay; type: functional, cell-based
[7] = target: Cannabinoid receptor 1 (Homo sapiens, UniProt P21554); experiment: Agonist activity at human CB1 receptor expressed in Sf9 cells by [35S]-GTPgammaS binding assay; type: functional
Sequence of Cannabinoid receptor 1 (P21554 whole entry): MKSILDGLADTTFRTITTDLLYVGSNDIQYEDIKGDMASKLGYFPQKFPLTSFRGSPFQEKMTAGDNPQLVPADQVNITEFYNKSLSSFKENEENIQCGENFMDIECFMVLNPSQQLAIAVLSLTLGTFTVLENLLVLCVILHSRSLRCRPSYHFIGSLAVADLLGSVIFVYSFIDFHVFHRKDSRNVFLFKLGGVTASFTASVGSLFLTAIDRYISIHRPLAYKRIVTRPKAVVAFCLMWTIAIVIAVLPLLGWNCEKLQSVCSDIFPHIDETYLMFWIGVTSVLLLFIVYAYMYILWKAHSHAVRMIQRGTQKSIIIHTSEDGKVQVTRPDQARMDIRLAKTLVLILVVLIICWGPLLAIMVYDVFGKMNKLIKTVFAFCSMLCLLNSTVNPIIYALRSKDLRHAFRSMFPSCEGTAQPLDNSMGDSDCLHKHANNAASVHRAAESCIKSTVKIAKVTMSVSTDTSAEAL

T1 sequence (P34972 whole entry): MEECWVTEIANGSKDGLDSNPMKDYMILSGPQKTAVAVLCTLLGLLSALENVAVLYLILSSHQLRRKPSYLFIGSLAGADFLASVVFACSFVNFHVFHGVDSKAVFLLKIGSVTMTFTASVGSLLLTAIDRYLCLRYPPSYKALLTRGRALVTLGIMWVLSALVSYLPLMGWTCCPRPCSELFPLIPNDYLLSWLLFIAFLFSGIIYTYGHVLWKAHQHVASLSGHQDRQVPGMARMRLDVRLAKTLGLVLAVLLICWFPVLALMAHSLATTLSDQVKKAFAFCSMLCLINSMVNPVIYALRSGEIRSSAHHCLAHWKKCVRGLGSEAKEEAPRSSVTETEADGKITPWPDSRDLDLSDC

| SMILES | metabolised at 0.5 h, 2 µM [1] [%] | metabolised at 0.5 h, 2 µM [2] [%] | metabolised at 0.5 h, 2 µM [3] [%] | Efficacy [4] [%] | inhibition [5] [%] | EC50 [6] [nM] | EC50 [7] [nM] |
| --- | --- | --- | --- | --- | --- | --- | --- |
| COC(=O)NCCn1c(-c2ccccc2Cl)nc2c(N3CCN(C)CC3)nc(C)nc21 | 14 | 25 | 62 | – | – | – | – |
| CCN1CCN(c2nc(C)nc3c2nc(-c2ccccc2Cl)n3C(COC)COC)CC1 | 35 | 58 | 66 | 69.3 | < 10 | 5 | > 100000 |
| Cc1nc(N2CCN(C)CC2)c2nc(-c3ccccc3Cl)n(CC(C)(C)O)c2n1 | 24 | 92 | 52 | 85.4 | 83 | 5.9 | > 100000 |
| CCN1CCN(c2nc(C)nc3c2nc(-c2ccccc2Cl)n3CCOC)CC1 | – | – | – | – | 97 | – | – |
